Experimental data published in ChEMBL document CHEMBL4346684, “Synthesis and structure-bactericidal activity relationships of non-ketolides: 9-Oxime clarithromycin 11,12-cyclic carbonate featured with three-to eight-atom-length spacers at 3-OH” (Eur J Med Chem, 2019).
≈ marks a conversion by molar mass, not a printed value.

What was measured:
Format in all cases: functional
Staphylococcus aureus [1] = test: Ratio of MBC to MIC for inducibly erythromycin-resistant and methicillin resistant Staphylococcus aureus PU32 expressing i-ermA
Staphylococcus aureus [2] = test: Antimicrobial activity against constitutively erythromycin resistant and methicillin resistant Staphylococcus aureus PU20 expressing c-ermC incubated in CAMHB medium for 20 hrs by two-fold microbroth dilution method; conditions: PU20, 20 h
How it was run: (§1)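 Purified fresh Staphylococcus isolate at about 5×10^5 CFU/ml final in CAMHB, 35 °C for 20 h. Each run included ATCC strains and reference antibiotics as QC, plus an antibiotic-free growth control.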

Staphylococcus aureus [3] = test: Antimicrobial activity against inducibly erythromycin-resistant Staphylococcus aureus PU32 expressing i-ermA incubated in CAMHB medium for 20 hrs by two-fold microbroth dilution method; conditions: PU32, 20 h
How it was run: (§2)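 Purified fresh Staphylococcus isolate at about 5×10^5 CFU/ml final in CAMHB, 35 °C for 20 h. […] Each run included ATCC strains and reference antibiotics as QC, plus an antibiotic-free growth control.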

Streptococcus pneumoniae [4] = test: Ratio of MBC to MIC for mef-encoded erythromycin resistant Streptococcus pneumoniae PU09
Streptococcus pyogenes [5] = test: Antimicrobial activity against inducibly erythromycin resistant Streptococcus pyogenes 01-968 expressing i-ermA incubated in CAMHB medium for 20 to 24 hrs by two-fold microbroth dilution method
Streptococcus pneumoniae [6] = test: Antimicrobial activity against mef-encoded erythromycin resistant Streptococcus pneumoniae PU09 incubated in CAMHB medium for 20 to 24 hrs by two-fold microbroth dilution method
Staphylococcus aureus [7] = test: Antimicrobial activity against constitutively erythromycin resistant Staphylococcus aureus PU20 expressing c-ermC incubated in CAMHB medium for 20 hrs by two-fold microbroth dilution method; conditions: PU20, 20 h; how it was run: as §2
Streptococcus pneumoniae [8] = test: Bactericidal activity against erythromycin-susceptible Streptococcus pneumoniae ATCC 49619 assessed as reduction in colony formation incubated in CAMHB medium for 20 to 24 hrs followed by 24 hrs subculturing in the medium without test compound
Streptococcus pneumoniae [9] = test: Ratio of MBC to MIC for erythromycin-susceptible Streptococcus pneumoniae ATCC 49619
Moraxella catarrhalis [10] = test: Ratio of MBC to MIC for erythromycin-susceptible Moraxella catarrhalis 13L332
Staphylococcus aureus [11] = test: Antimicrobial activity against inducibly erythromycin resistant Staphylococcus aureus PU64 expressing i-ermA incubated in CAMHB medium for 20 hrs by two-fold microbroth dilution method; conditions: PU64, 20 h; how it was run: as §2
Moraxella catarrhalis [12] = test: Bactericidal activity against erythromycin-susceptible Moraxella catarrhalis 13L332 assessed as reduction in colony formation incubated in CAMHB medium for 20 hrs followed by 24 hrs subculturing in the medium without test compound
Streptococcus pneumoniae [13] = test: Antimicrobial activity against constitutively erythromycin resistant Streptococcus pneumoniae PU27 expressing c-erm incubated in CAMHB medium for 20 to 24 hrs by two-fold microbroth dilution method
How it was run: (§3)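 Purified fresh Streptococcus isolate at about 5×10^5 CFU/ml final in CAMHB with 5% horse serum, 35 °C for 20–24 h. […] Each run included ATCC strains and reference antibiotics as QC, plus an antibiotic-free growth control.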

Haemophilus influenzae [14] = test: Bactericidal activity against azithromycin-susceptible Haemophilus influenzae ATCC 49247 assessed as reduction in colony formation incubated in HTM broth medium for 20 to 24 hrs followed by 24 hrs subculturing in the medium without test compound
Streptococcus pyogenes [15] = test: Antimicrobial activity against erythromycin-susceptible Streptococcus pyogenes A3 incubated in CAMHB medium for 20 to 24 hrs by two-fold microbroth dilution method
Streptococcus pyogenes [16] = test: Antimicrobial activity against constitutively erythromycin resistant Streptococcus pyogenes A2 expressing c-erm incubated in CAMHB medium for 20 to 24 hrs by two-fold microbroth dilution method; how it was run: as §3
Haemophilus influenzae [17] = test: Ratio of MBC to MIC for azithromycin-susceptible Haemophilus influenzae ATCC 49247
Streptococcus pyogenes [18] = test: Ratio of MBC to MIC for inducibly erythromycin resistant Streptococcus pyogenes 01-968 expressing i-ermA
Staphylococcus aureus [19] = test: Antimicrobial activity against inducibly erythromycin-resistant and methicillin resistant Staphylococcus aureus PU32 expressing i-ermA incubated in CAMHB medium for 20 hrs by two-fold microbroth dilution method; conditions: PU32, 20 h; how it was run: as §1
Streptococcus pyogenes [20] = test: Bactericidal activity against inducibly erythromycin resistant Streptococcus pyogenes 01-968 expressing i-ermA assessed as reduction in colony formation incubated in CAMHB medium for 20 to 24 hrs followed by 24 hrs subculturing in the medium without test compound
Staphylococcus aureus [21] = test: Bactericidal activity against constitutively erythromycin resistant and methicillin-resistant Staphylococcus aureus PU20 expressing c-ermC assessed as reduction in colony formation incubated in CAMHB medium for 20 hrs followed by 24 hrs subculturing in the medium without test compound
Haemophilus influenzae [22] = test: Antimicrobial activity against azithromycin-susceptible Haemophilus influenzae ATCC 49247 incubated in HTM broth medium for 20 to 24 hrs by two-fold microbroth dilution method
[23] = test system: Staphylococcus epidermidis; test: Antimicrobial activity against Staphylococcus epidermidis E1 incubated in CAMHB medium for 20 hrs by two-fold microbroth dilution method; conditions: E1, 20 h
How it was run: (§4)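 Clinical isolates and ATCC strains, purified by plate activation and used fresh; inoculum about 5×10^5 CFU/ml final. Grown in CAMHB at 35 °C for 20 h.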

Moraxella catarrhalis [24] = test: Antimicrobial activity against erythromycin-susceptible Moraxella catarrhalis 13L332 incubated in CAMHB medium for 20 hrs by two-fold microbroth dilution method; conditions: 13L332, 20 h; how it was run: as §4
Streptococcus pneumoniae [25] = test: Bactericidal activity against mef-encoded erythromycin resistant Streptococcus pneumoniae PU09 assessed as reduction in colony formation incubated in CAMHB medium for 20 to 24 hrs followed by 24 hrs subculturing in the medium without test compound
Streptococcus pneumoniae [26] = test: Antimicrobial activity against erythromycin-susceptible Streptococcus pneumoniae ATCC 49619 incubated in CAMHB medium for 20 to 24 hrs by two-fold microbroth dilution method
Staphylococcus aureus [27] = test: Bactericidal activity against inducibly erythromycin-resistant and methicillin resistant Staphylococcus aureus PU32 expressing i-ermA assessed as reduction in colony formation incubated in CAMHB medium for 20 hrs followed by 24 hrs subculturing in the medium without test compound
Staphylococcus aureus [28] = test: Antimicrobial activity against erythromycin-susceptible Staphylococcus aureus ATCC 29213 incubated in CAMHB medium for 20 hrs by two-fold microbroth dilution method; conditions: ATCC 29213, 20 h; how it was run: as §4
Staphylococcus aureus [29] = test: Ratio of MBC to MIC for constitutively erythromycin resistant and methicillin-resistant Staphylococcus aureus PU20 expressing c-ermC

`CC[C@H]1OC(=O)[C@H](C)[C@@H](O[C@H]2C[C@@](C)(OC)[C@@H](O)[C@H](C)O2)[C@H](C)[C@@H](O[C@@H]2O[C@H](C)C[C@H](N(C)C)[C@H]2O)[C@](C)(OC)C[C@@H](C)C(=O)[C@H](C)[C@@H](O)[C@]1(C)O` [CLARITHROMYCIN] was tested, and the Ratio (Staphylococcus aureus [1]) was >8, the MIC (Staphylococcus aureus [2]) was > 256 mg/L and the MIC (Staphylococcus aureus [3]) was > 256 mg/L. For the same compound, the Ratio (Streptococcus pneumoniae [4]) was 2 - 8, the MIC (Streptococcus pyogenes [5]) was 1 to 8 mg/L (≈ 1.34 to 10.7 µM) and the MIC (Streptococcus pneumoniae [6]) was 4 mg/L (≈ 5.35 µM). For the same compound, the MIC (Staphylococcus aureus [7]) was > 256 mg/L, the MBC (Streptococcus pneumoniae [8]) was 0.125 to 0.25 mg/L (≈ 0.167 to 0.334 µM) and the Ratio (Streptococcus pneumoniae [9]) was 2 - 4. The Ratio (Moraxella catarrhalis [10]) was 4, the MIC (Staphylococcus aureus [11]) was > 256 mg/L and the MBC (Moraxella catarrhalis [12]) was 0.125 mg/L (≈ 0.167 µM). The MIC (Streptococcus pneumoniae [13]) was 4 mg/L (≈ 5.35 µM), the MBC (Haemophilus influenzae [14]) was 8 mg/L (≈ 10.7 µM) and the MIC (Streptococcus pyogenes [15]) was ≤ 0.032 mg/L. The MIC (Streptococcus pyogenes [16]) was 128 mg/L (≈ 171 µM), the Ratio (Haemophilus influenzae [17]) was 2 and the Ratio (Streptococcus pyogenes [18]) was >8. For the same compound, the MIC (Staphylococcus aureus [19]) was 32 mg/L (≈ 42.8 µM), the MBC (Streptococcus pyogenes [20]) was 8 to 64 mg/L (≈ 10.7 to 85.6 µM) and the MBC (Staphylococcus aureus [21]) was > 256 mg/L. The MIC (Haemophilus influenzae [22]) was 4 mg/L (≈ 5.35 µM), the MIC [23] was > 256 mg/L and the MIC (Moraxella catarrhalis [24]) was 0.031 mg/L (≈ 0.0414 µM). For the same compound, the MBC (Streptococcus pneumoniae [25]) was 8 to 32 mg/L (≈ 10.7 to 42.8 µM), the MIC (Streptococcus pneumoniae [26]) was 0.06 to 0.064 mg/L (≈ 0.0802 to 0.0856 µM) and the MBC (Staphylococcus aureus [27]) was > 256 mg/L. For the same compound, the MIC (Staphylococcus aureus [28]) was 0.25 mg/L (≈ 0.334 µM).
Compound `CC[C@H]1OC(=O)[C@H](C)[C@@H](OCC#Cc2ccc(OCc3ccccc3)cc2)[C@H](C)[C@@H](O[C@@H]2O[C@H](C)C[C@H](N(C)C)[C@H]2O)[C@](C)(OC)C[C@@H](C)/C(=N\OC)[C@H](C)[C@H]2OC(=O)O[C@@]21C` has an MIC (Staphylococcus aureus [2]) of 32 mg/L (≈ 37 µM), a Ratio (Streptococcus pneumoniae [4]) of 2 and an MIC (Streptococcus pyogenes [5]) of 4 mg/L (≈ 4.62 µM). The MIC (Streptococcus pneumoniae [6]) was 8 mg/L (≈ 9.25 µM), the MBC (Streptococcus pneumoniae [8]) was 32 mg/L (≈ 37 µM) and the Ratio (Streptococcus pneumoniae [9]) was 4. It also gave a Ratio (Moraxella catarrhalis [10]) of 1, an MBC (Moraxella catarrhalis [12]) of 8 mg/L (≈ 9.25 µM) and a Ratio (Streptococcus pyogenes [18]) of 2. For the same compound, the MIC (Staphylococcus aureus [19]) was > 256 mg/L, the MBC (Streptococcus pyogenes [20]) was 8 mg/L (≈ 9.25 µM) and the MBC (Staphylococcus aureus [21]) was 256 mg/L (≈ 296 µM). The Ratio (Staphylococcus aureus [29]) was 8, the MIC (Moraxella catarrhalis [24]) was 8 mg/L (≈ 9.25 µM) and the MBC (Streptococcus pneumoniae [25]) was 16 mg/L (≈ 18.5 µM). The MIC (Streptococcus pneumoniae [26]) was 8 mg/L (≈ 9.25 µM) and the MBC (Staphylococcus aureus [27]) was > 256 mg/L.
